# DENV2 CPE rescue – inhibitors of DENV2 cytopathic effect, primary screen, cell-based, plate reader, single concentration | DENV2-infected cells, cytopathic effect rescue | hit rate 1.7% among 350,000 | AID 651640, 2012 | CPE inhibition, % at 9.99 µM; in the data active means CPE inhibition above about 20%, passing the limit was not always enough; inconclusive means no clear call, values can overlap the other calls; tested in BHK-21 cells;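 further: 0% = median of neutral control wells and 100% = median of positive control wells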
# PDI inh – inhibitors of human PDI, primary screen, biochemical, turbidity, single point, plate reader; Protein disulfide-isomerase (Homo sapiens), P07237; PDI insulin aggregation turbidity, A650, 90 min; inhibition, % at 10 µM; hit rate 0.052% among 350,000; AID 588391, 2011;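 active means mean inhibition across replicates of 30% or more, whatever share of single replicates reach that level; inconclusive means mean inhibition below 30% while every single replicate reaches 30%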
# Cneo AK release – Cryptococcus neoformans cell lysis inducers, primary screen, AK release luminescence, single concentration. lysis activity, % at 15 µM. C. neoformans lysis, adenylate kinase release luminescence, 4 h; normalised: neutral wells 0, clomiphene wells 100. hit rate 0.2% among 360,000;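 active means mean lysis activity across replicates of at least 80%, whatever share of replicates individually reach that level; inactive means mean lysis activity below 80%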
#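 Material: C. neoformans cells; Schedule: 4 h static compound exposure, 37 °C, read 1 h post-reagent; Measured by: adenylate kinase release luminescence; Read-out: signal increase indicating cell lysis; Controls: Clomiphene as positive lysis control.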
# ERp5 inh – inhibitors of ERp5-driven insulin aggregation, primary screen, biochemical, turbidity, absorbance 650 nm, single point. inhibition, % at 9.99 µM. hit rate 0.05% among 350,000. Protein disulfide-isomerase A6 (Homo sapiens), Q15084. 90 min;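 active means mean replicate inhibition above about 25%, with every replicate also reaching it, limit read from the data, passing the limit was not always enough; inconclusive means only one of those two criteria met; inactive means neither criterion met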
# Target sequence (Q15084 whole entry, looked up): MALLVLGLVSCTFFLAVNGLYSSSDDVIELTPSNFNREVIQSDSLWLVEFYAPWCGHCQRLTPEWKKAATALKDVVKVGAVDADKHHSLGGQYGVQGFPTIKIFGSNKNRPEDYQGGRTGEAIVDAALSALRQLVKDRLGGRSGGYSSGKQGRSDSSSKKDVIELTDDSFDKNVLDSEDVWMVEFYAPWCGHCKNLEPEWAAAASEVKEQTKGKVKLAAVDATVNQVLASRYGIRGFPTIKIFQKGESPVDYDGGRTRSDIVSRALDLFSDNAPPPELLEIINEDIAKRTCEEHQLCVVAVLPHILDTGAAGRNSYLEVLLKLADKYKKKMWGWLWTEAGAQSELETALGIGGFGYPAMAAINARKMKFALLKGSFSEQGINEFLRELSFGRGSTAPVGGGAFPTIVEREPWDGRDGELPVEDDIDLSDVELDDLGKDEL
# C2C12 statin – suppressors of statin myotoxicity in C2C12 myotubes, primary screen, cell-based, single point, plate reader | C2C12 myotubes + simvastatin, ATP luminescence, 48 h; scaled: DMSO 0, geranylgeraniol control 100 | rescue of ATP level, % at 7.49 µM | hit rate 0.78% among 330,000;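 active means mean ATP rescue above about 67%, or every replicate alone reaching that limit, limit read from the data, passing the limit was not always enough; inconclusive means no clear call, values can overlap the other calls; inactive means mean under the limit and some replicate under it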;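 further: myotubes were challenged with 10 µM simvastatin during compound exposure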
# F508del corr – F508del CFTR correction, initial screen, CFBE line, single point; CFBE cells, YFP halide quenching; stimulated with forskolin plus potentiator P3; % fluorescence drop versus neutral controls; AID 720511, 2013; activity (quench increase), % at 7.58 µM; hit rate 0.36% among 350,000;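 active means mean added fluorescence quench of at least 8% versus neutral control, with both replicates also reaching 8%; inconclusive means only one of the mean or replicate conditions met; inactive means mean below 8% and not both replicates reaching 8%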;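 further: cells transiently co-express mutant CFTR-F508del with the halide-sensitive YFP; corrector assay measuring rescue of mutant channel to the surface after 24 h compound exposure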
# Starred values were filed as active, the others as inactive; ? = inconclusive; . = not tested or not shown; ! = not confirmed by another sample. A selection: hits, their analogues and other compounds. The true share with any hit is near 2.3%.
SMILES,DENV2 CPE rescue,PDI inh,Cneo AK release,ERp5 inh,C2C12 statin,F508del corr
Cn1ccc2c(-c3cccc(C=O)c3)cc3c(c21)C1CCC3O1 (stereo not drawn),50*,.,-3,-3,9,-3
C[C@@H]1CCCCO[C@H](CN(C)C(=O)CCCN(C)C)[C@@H](C)CN([C@H](C)CO)C(=O)c2cc(NC(=O)c3ccccc3)ccc2O1,6,.,-2,-2,-13,-4
C/C=C/c1ccc([C@@H]2[C@@H](CO)N(C(=O)NCCC)[C@H]2CN(C)C(=O)CC)cc1,78*,.,0,.,29,1
COc1ccc(N2CCc3c(C)nc4c(OC)cc(OC)cc4c32)cc1,3,-7,.,11,.,11*
COc1ccccc1S(=O)(=O)N1CC[C@@H]2[C@@H](CO)Nc3ccc(-c4ccccc4F)cc3[C@@H]21,-8,.,-16,-1,-8,1
O=c1[nH]cnc2scc(-c3ccccc3)c12,.,14,.,.,.,.
COc1ccc(CNC(=O)C[C@H]2C=C[C@H](NC(=O)c3ccc4c(c3)OCO4)[C@H](CO)O2)cc1,61*,.,.,4,.,2
C=CCN1C(=O)/C(=C\C=C2\N(C)c3ccccc3C2(C)C)SC1=S,-6,-56,.,-4,.,5
CCOC(=O)c1cc2c(=Cc3ccc(N(C)C)cc3)c3ccccc3n2[n+]1C,35*,5,.,-3,.,9.9*
CC(C)NC(=O)N(C)C[C@H]1OCc2cnnn2CCCC(=O)N([C@H](C)CO)C[C@@H]1C,92*!,3,-3,2,2,-3
C[C@H]1CN([C@@H](C)CO)C(=O)CCCn2cc(nn2)CO[C@@H]1CN(C)Cc1ccc2c(c1)OCCO2,2,.,-2,-2,-3,1
COc1ccc(OCCCC(=O)Nc2cc([N+](=O)[O-])ccc2C)cc1,.,-6,0,.,73*,.
CC(C)N1C(=O)C2(OCCCO2)c2cc(Br)ccc21,4,17,84*,2,17,-4
CNC(=O)C1(C)C=CC2(CCCCC2)N1C(=O)OC (stereo not drawn),22*,0,-2,1,-7,4
COc1ccc(S(=O)(=O)Nc2ccc3c(c2)C(=O)N([C@@H](C)CO)C[C@@H](C)[C@H](CN(C)C(=O)Cc2ccccc2)OCCCC[C@@H](C)O3)cc1,3,.,-2,1,.,3
COc1ccc2ccccc2c1-c1sc(Nc2ccccc2)n[n+]1-c1ccc(F)cc1,52*,-2,0,-1,10,-1
COc1ccc2c3c([nH]c2c1)[C@H](CO)N(C(=O)c1ccc(F)cc1)CC31CCN(C(=O)Nc2cccc(F)c2)CC1,6,.,.,66*,.,-2
CCN(Cc1ccccc1)c1ccc(/C=N/N=C(N)N)cc1,1,16,4,2,.,9.9*
COc1ccccc1C(=O)Nc1ccc2c(c1)OC[C@@H](C)N(CC1CC1)C[C@H](C)[C@H](OC)CN(C)C2=O,.,.,.,.,0,-1
Cc1cccc(OCC(O)Cn2ccnc2C)c1 (stereo not drawn),-2,-3,5,5,-2,1
CCCNC(=O)NC[C@@H]1[C@H](c2ccc(C3=CCCC3)cc2)[C@H](CO)N1C(=O)CC,-8,.,7,1,-6,3
CCCCOc1ccc(C(=O)NCCOc2cccc(OC)c2)cc1,53*,-3,3,6,-1,0
O=C(C[C@H]1C[C@@H]2c3cc(NC(=O)C4CCC4)ccc3O[C@@H]2[C@H](CO)O1)NCc1ccccc1,23*,.,0,-1,-4,-1
CCCN1[C@@H]2c3cccc(=O)n3C[C@@H]2[C@@H](CO)[C@@H]1C(=O)N[C@H](C)c1ccccc1,-3,.,.,-6,.,5
COc1cccc(S(=O)(=O)N(C)C[C@@H]2OCc3ccccc3-c3c(n(C)c4ccccc34)C(=O)N([C@@H](C)CO)C[C@@H]2C)c1,4,.,1,-9,25,-3
SMILES,DENV2 CPE rescue,PDI inh,Cneo AK release,ERp5 inh,C2C12 statin,F508del corr
CC(=O)Nc1ccc(S(=O)(=O)Nc2ccc3nc(C)sc3c2)cc1,-7,-2,0,0,90*,-1
O=C(NCc1ccccc1)C1=C[C@H](c2ccc3c(c2)OCO3)C[C@H](OCc2ccc(CO)cc2)O1,10,0,1,1,2,0
COc1cccc(S(=O)(=O)N2CC[C@@H]3[C@@H](CO)Nc4ccc(C#Cc5ccccc5)cc4[C@@H]32)c1,-10,.,4,2,-17,-1
COc1ccc2c(c1)[C@H]1[C@H](CO2)[C@H](c2ccccc2)[C@]2(C)C(=O)Nc3ccc(Cl)cc3C(=O)N12,33*,-2,0,-3,-17,-1
CCCNC(=O)N(C)C[C@@H]1Oc2cc(-c3ccc(C)cc3)ccc2S(=O)(=O)N([C@H](C)CO)C[C@H]1C,-8,.,0,-1,12,0
Cn1cnc(S(=O)(=O)N[C@H]2C=C[C@H](CC(=O)Nc3ccccc3)O[C@@H]2CO)c1,2,.,-2,4,-3,0
CCNC(=O)/C(=C/c1ccc2c(c1)OCO2)NC(=O)c1ccc(Br)cc1,.,3,0,.,79*,.
C[C@H](CO)N1C[C@H](C)[C@@H](CN(C)Cc2ccc(C(=O)O)cc2)Oc2c(NC(=O)Cc3ccccc3)cccc2C1=O,53*,-29,3,1,-2,1
CC(=NNC(=S)Nc1ccc(C)cc1)c1ccccn1,-1,-2,.,-6,-49,16*
COC(=O)c1cn(Cc2ccc(C(F)(F)F)cc2)cc(F)c1=O,-2,0,3,4,103*,1
Cc1ccc(-n2ccc(=O)c(-c3ccnc(SCc4cccc(Cl)c4)n3)n2)cc1,.,10,0,.,84*,.
C/C=C/c1ccc([C@H]2[C@H](CO)N(C(C)=O)[C@H]2CNC(=O)c2ccccc2)cc1,-9,.,5,-12,14,2
COC(=O)[C@@H]1C[C@H]2CC[C@H](O)C[C@H]2N1Cc1ccc(C(F)(F)F)cc1,61*,-2,-5,-3,1,0
Cn1cnc(S(=O)(=O)N[C@H]2CC[C@@H](CC(=O)Nc3ccccc3)O[C@@H]2CO)c1,-2,.,-6,1,4,-3
CC(C)C#Cc1ccc2c(c1)O[C@H](CN(C)S(=O)(=O)c1cn(C)cn1)[C@@H](C)CN([C@H](C)CO)S2(=O)=O,-4,.,1,2,-7,0

# High-throughput results as filed in PubChem BioAssay.
